Test results from ChEMBL document CHEMBL4038344, “Novel Diarylurea Based Allosteric Modulators of the Cannabinoid CB1 Receptor: Evaluation of Importance of 6-Pyrrolidinylpyridinyl Substitution” (J Med Chem, 2017).
Active and inactive are the calls of the source. The rule behind the calls is not given here.

Legend:
Cannabinoid receptor 1 [1] = biological target: T1, Cannabinoid receptor 1 (Homo sapiens, UniProt P21554); assay: (§1) Agonist activity at human CB1 receptor expressed in CHO cells co-expressing Galpha16 assessed as increase in calcium mobilization at 10 uM measured at 1 sec interval for 90 secs by calcium-5 dye based FLIPR assay relative to CP55,940; assay type: cell-based; conditions: 0.025 h
T1 sequence (P21554 whole entry): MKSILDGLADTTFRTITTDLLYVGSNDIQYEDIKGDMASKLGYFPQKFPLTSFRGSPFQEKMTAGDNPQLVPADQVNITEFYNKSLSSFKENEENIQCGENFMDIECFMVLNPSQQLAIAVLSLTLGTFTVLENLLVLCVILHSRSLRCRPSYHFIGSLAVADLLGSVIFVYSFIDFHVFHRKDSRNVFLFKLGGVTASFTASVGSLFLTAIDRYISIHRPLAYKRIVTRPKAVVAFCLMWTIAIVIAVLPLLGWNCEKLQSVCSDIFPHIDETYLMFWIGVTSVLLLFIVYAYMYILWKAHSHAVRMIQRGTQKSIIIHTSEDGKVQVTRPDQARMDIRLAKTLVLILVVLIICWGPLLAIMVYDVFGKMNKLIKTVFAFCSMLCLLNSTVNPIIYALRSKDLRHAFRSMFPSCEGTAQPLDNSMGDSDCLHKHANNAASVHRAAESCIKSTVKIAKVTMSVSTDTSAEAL

Cannabinoid receptor 2 [2] = biological target: T2, Cannabinoid receptor 2 (Homo sapiens, UniProt P34972); assay: as §1, with “Antagonist” for “Agonist”, “CB2” for “CB1”, “inhibition of CP55,940-induced” for “increase in”, “uM preincubated for 15 mins followed by CP55,490 addition” for “uM”; assay type: functional, cell-based
T2 sequence (P34972 whole entry): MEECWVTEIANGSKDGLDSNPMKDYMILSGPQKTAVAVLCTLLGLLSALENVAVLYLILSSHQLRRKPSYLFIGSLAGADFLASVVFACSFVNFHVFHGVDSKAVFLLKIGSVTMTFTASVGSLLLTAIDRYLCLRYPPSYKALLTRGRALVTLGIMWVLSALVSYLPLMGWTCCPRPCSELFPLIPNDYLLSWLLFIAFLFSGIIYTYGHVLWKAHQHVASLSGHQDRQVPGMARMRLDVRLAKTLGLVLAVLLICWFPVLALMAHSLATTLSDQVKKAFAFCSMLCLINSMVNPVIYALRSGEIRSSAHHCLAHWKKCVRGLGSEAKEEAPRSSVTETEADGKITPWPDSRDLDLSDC

Cannabinoid receptor 2 [3] = biological target: T2, Cannabinoid receptor 2; assay: Agonist activity at human CB2 receptor expressed in CHO cells co-expressing Galpha16 assessed as increase in calcium mobilization at 10 uM measured at 1 sec interval for 90 secs by calcium-5 dye based FLIPR assay relative to CP55,940; assay type: functional, cell-based
How it was run: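 CB2 agonist screen in stable human CB2-CHO-RD-HGA16 cells. Cells were Calcium 5 dye-loaded for 45 min at 37 °C in HBSS/HEPES/probenecid buffer, pH 7.4, and pretreated with vehicle. FLIPR Tetra then added compound at a single concentration. Fluorescence (485/525 nm) was expressed as % of CP55,940 Emax.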

Cannabinoid receptor 2 [4] = biological target: T2, Cannabinoid receptor 2; assay: Antagonist activity at human CB2 receptor expressed in CHO cells co-expressing Galpha16 assessed as inhibition of CP55,940-induced calcium mobilization preincubated for 15 mins followed by CP55,490 addition measured at 1 sec interval for 90 secs by calcium-5 dye based FLIPR assay; assay type: functional, cell-based
Liver [5] = assay: Clearance in rat liver microsomes in presence of NADPH by LC-MS/MS analysis; assay type: ADME, microsome
How it was run: (§2)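 Compound was incubated at 37 °C with rat liver microsomes (0.5 mg/mL protein) in 100 mM potassium phosphate, pH 7.4, with 1 mM NADPH. Samples were taken at 0, 5, 15, 30 and 45 min and quenched 1:1 with ice-cold stop solution containing labetalol. Half-life and clearance are mean ± SD of two independent experiments.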

[6] = (§3) Half life in rat liver microsomes in presence of NADPH by LC-MS/MS analysis; assay type: ADME, microsome; conditions: liver microsomes; how it was run: as §2
Cannabinoid receptor 1 [7] = biological target: Cannabinoid receptor 1 (Rattus norvegicus, UniProt P20272); assay: Allosteric modulation of CB1 receptor in rat cerebellar membranes assessed as inhibition of CP55,940-induced [35S]GTPgammaS binding; assay type: functional, cell membranes, Cerebellum, Membrane
Sequence of Cannabinoid receptor 1 (Rattus norvegicus, UniProt P20272) (P20272 whole entry): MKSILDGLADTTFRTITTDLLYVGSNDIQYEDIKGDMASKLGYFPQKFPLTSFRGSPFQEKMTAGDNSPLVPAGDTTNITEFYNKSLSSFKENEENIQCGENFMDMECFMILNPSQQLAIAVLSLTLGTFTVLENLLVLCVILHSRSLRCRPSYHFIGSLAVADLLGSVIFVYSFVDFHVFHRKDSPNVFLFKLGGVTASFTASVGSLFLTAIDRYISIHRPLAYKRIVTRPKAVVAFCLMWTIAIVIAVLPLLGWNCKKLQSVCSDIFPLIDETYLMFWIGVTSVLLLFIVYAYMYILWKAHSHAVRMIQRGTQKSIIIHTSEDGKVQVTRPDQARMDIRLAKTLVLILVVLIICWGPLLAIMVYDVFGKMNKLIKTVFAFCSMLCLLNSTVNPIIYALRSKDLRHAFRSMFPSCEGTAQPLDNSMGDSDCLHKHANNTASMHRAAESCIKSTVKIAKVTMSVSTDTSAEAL

Rattus norvegicus [8] = assay: Reduction in cocaine-induced reinstatement of cocaine seeking behavior in Sprague-Dawley rat at 30 mg/kg pretreated for 10 mins followed by cocaine treatment on day following last extinction session; assay type: functional, organism-based
How it was run: (§4)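 Adult male Sprague-Dawley rats (280-300 g) with jugular catheters self-administered cocaine (0.75 mg/kg/infusion, FR1 rising to FR5) in 2-hr daily sessions for 14 days, followed by extinction. On the day after the last extinction session, compound was given 10 min before a cocaine prime (10 mg/kg i.p.). Active lever presses were counted over the 2-hr reinstatement session.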

Liver [9] = assay: as §3; assay type: ADME, microsome; conditions: microsomes; how it was run: as §2
[10] = biological target: Cannabinoid receptor 1 (Mus musculus) (UniProt P47746); assay: PAM antagonist activity at CB1 receptor in CD-1 mouse cerebellar membranes assessed as inhibition of CP55,940-induced [35S]GTPgammaS binding after 60 mins; conditions: Cerebellum, Membrane
Sequence of Cannabinoid receptor 1 (Mus musculus) (P47746 whole entry, looked up): as the sequence (P20272 whole entry) above, with E95D counted along it

[11] = biological target: Cannabinoid receptor 1 (Mus musculus) (UniProt P47746); assay: PAM antagonist activity at CB1 receptor in CD-1 mouse cerebellar membranes assessed as increase in [3H]CP55,940 binding after 90 mins relative to control; design: scale not given: the % may be the effect or the level left; conditions: Cerebellum, Membrane
Cannabinoid receptor 1 [12] = biological target: T1, Cannabinoid receptor 1; assay: PAM antagonist activity at human CB1 receptor expressed in CHO cells co-expressing Galpha16 assessed as inhibition of CP55,940-induced calcium mobilization up to 100 nM preincubated for 15 mins followed by CP55,490 addition measured at 1 sec interval for 90 secs by calcium-5 dye based FLIPR assay; assay type: functional, cell-based
Rattus norvegicus [13] = assay: Reduction in cocaine-induced reinstatement of cocaine seeking behavior in Sprague-Dawley rat at 10 mg/kg pretreated for 10 mins followed by cocaine treatment on day following last extinction session; assay type: functional, organism-based; how it was run: as §4
Cannabinoid receptor 1 [14] = biological target: Cannabinoid receptor 1 (Mus musculus, UniProt P47746); assay: Allosteric modulation of CB1 receptor in CD-1 mouse cerebellar membranes assessed as inhibition of CP55,940-induced [35S]GTPgammaS binding after 60 mins; assay type: functional, cell membranes, Cerebellum, Membrane
Sequence of Cannabinoid receptor 1 (Mus musculus, UniProt P47746) (P47746 whole entry): as the sequence (P20272 whole entry) above, with E95D counted along it
How it was run: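 They were preincubated 10 min with adenosine deaminase (3 U/ml) in buffer containing 1 mg/ml BSA, then incubated 60 min at 30 °C with 30 µM GDP, 0.1 nM [35S]GTPγS, 100 nM CP55,940 and compound (0.1% DMSO). Nonspecific binding was measured with 30 µM GTPγS. Read-out was filtration.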

| Compound | Emax at 10 µM (Cannabinoid receptor 1 [1]) | Imax (Cannabinoid receptor 2 [2]) | Emax (Cannabinoid receptor 2 [3]) | other results |
| --- | --- | --- | --- | --- |
| O=C(Nc1ccc(Cl)cc1)Nc1cccc(-c2ccc(F)cc2F)c1 | 9% | < 50% | < 10% | – |
| O=C(Nc1ccc(Cl)cc1)Nc1cccc(-c2ccc(Cl)cc2)c1 | 21% | < 50% | < 10% | – |
| O=C(Nc1ccc(Cl)cc1)Nc1cccc(-c2ccc(C(=O)c3ccccc3)cc2)c1 | 13% | < 50% | < 10% | – |
| O=C(Nc1ccc(Cl)cc1)Nc1cccc(-c2cccc([N+](=O)[O-])c2)c1 | 17% | – | < 10% | IC50 (Cannabinoid receptor 2 [4]): > 10 µM |
| CC(C)(C)c1cc(-c2cccc(NC(=O)Nc3ccc(Cl)cc3)c2)cc(C(C)(C)C)c1 | 10% | < 50% | < 10% | – |
| O=C(Nc1ccc(Cl)cc1)Nc1cccc(-c2c(Cl)cccc2Cl)c1 | 17% | < 50% | < 10% | – |
| O=C(Nc1ccc(Cl)cc1)Nc1cccc(-c2cccc(O)c2)c1 | 10% | < 50% | < 10% | – |
| O=C(Nc1ccc(Cl)cc1)Nc1cccc(-c2ccccc2)c1 | 5% | < 50% | < 10% | – |
| CC(C)(C)c1ccc(-c2cccc(NC(=O)Nc3ccc(Cl)cc3)c2)cc1 | 4% | < 50% | < 10% | – |
| O=C(Nc1ccc(Cl)cc1)Nc1cccc(-c2cccnc2)c1 | 34% | < 50% | < 10% | – |
| COc1cccc(-c2cccc(NC(=O)Nc3ccc(Cl)cc3)c2)n1 | 2% | < 50% | < 10% | – |
| O=C(Nc1ccc(Cl)cc1)Nc1cccc(-c2ccc(Cl)c(Cl)c2)c1 | 20% | – | < 10% | IC50 (Cannabinoid receptor 2 [4]): > 10 µM |
| Cc1cccc(-c2cccc(NC(=O)Nc3ccc(Cl)cc3)c2)c1 | – | < 50% | < 10% | – |
| O=C(Nc1ccc(Cl)cc1)Nc1cccc(-c2cccc(N3CCCC3)n2)c1 | 28% | – | < 10% | CLH (Liver [5]): 113.7 µL/min/mg; half-life [6]: 13 to 13.4 min; IC50 (Cannabinoid receptor 1 [7]): 0.042 to 0.074 µM; IC50 (Cannabinoid receptor 2 [4]): > 10 µM; Activity (Rattus norvegicus [8]): Active |
| COc1cc(-c2cccc(NC(=O)Nc3ccc(Cl)cc3)c2)ccn1 | 23% | < 50% | < 10% | – |
| O=C(Nc1ccc(Cl)cc1)Nc1cccc(-c2cncnc2)c1 | 9% | – | < 10% | IC50 (Cannabinoid receptor 2 [4]): 3.4 µM |

| Compound | Emax at 10 µM (Cannabinoid receptor 1 [1]) | Imax (Cannabinoid receptor 2 [2]) | Emax (Cannabinoid receptor 2 [3]) | other results |
| --- | --- | --- | --- | --- |
| O=C(Nc1ccc(Cl)cc1)Nc1cccc(-c2ccc(F)cc2)c1 | 9% | – | < 10% | CLH (Liver [5]): < 4.6 µL/min/mg; t1/2 (Liver [9]): > 300 min; inhibition [10]: Dose-dependent effect; IC50 (Cannabinoid receptor 2 [4]): > 10 µM; Activity [11]: 215%; inhibition (Cannabinoid receptor 1 [12]): Active; Activity (Rattus norvegicus [13]): Active |
| CC(C)Oc1cccc(-c2cccc(NC(=O)Nc3ccc(Cl)cc3)c2)c1 | – | < 50% | < 10% | – |
| COc1cccc(-c2cccc(NC(=O)Nc3ccc(Cl)cc3)c2)c1 | 13% | < 50% | < 10% | – |
| O=C(Nc1ccc(Cl)cc1)Nc1cccc(-c2ccc3c(c2)Cc2ccccc2-3)c1 | 0% | < 50% | < 10% | – |
| O=C(Nc1ccc(Cl)cc1)Nc1cccc(-c2ccncc2)c1 | 15% | < 50% | < 10% | CLH (Liver [5]): 33.1 µL/min/mg; t1/2 (Liver [9]): 41.9 min |
| O=C(Nc1ccc(Cl)cc1)Nc1cccc(-c2ccc3ccccc3c2)c1 | 7% | < 50% | < 10% | – |
| Cc1ccccc1-c1cccc(NC(=O)Nc2ccc(Cl)cc2)c1 | 6% | – | < 10% | IC50 (Cannabinoid receptor 2 [4]): > 10 µM |
| O=C(Nc1ccc(Cl)cc1)Nc1cccc(-c2ccc3occc3c2)c1 | 1% | < 50% | < 10% | – |
| O=C(Nc1ccc(Cl)cc1)Nc1cccc(-c2cccc(-c3ccccc3)c2)c1 | 1% | < 50% | < 10% | – |
| Cc1ccnc(-c2cccc(NC(=O)Nc3ccc(Cl)cc3)c2)c1 | 3% | < 50% | < 10% | – |
| O=C(Nc1ccc(Cl)cc1)Nc1cccc(-c2ccccn2)c1 | 9% | < 50% | < 10% | – |
| O=C(Nc1ccc(Cl)cc1)Nc1cccc(-c2ccc(-c3ccccc3)cc2)c1 | 0% | < 50% | < 10% | IC50 (Cannabinoid receptor 1 [14]): > 10 µM |
| O=C(Nc1ccc(Cl)cc1)Nc1cccc(-c2cc(Cl)cc(Cl)c2)c1 | 16% | < 50% | < 10% | – |
| O=C(Nc1ccc(Cl)cc1)Nc1cccc(-c2ccc3ccccc3n2)c1 | 5% | < 50% | < 10% | – |
| O=C(Nc1ccc(Cl)cc1)Nc1cccc(-c2cnc3ccccc3c2)c1 | 3% | – | < 10% | IC50 (Cannabinoid receptor 2 [4]): 4.1 µM |
| O=C(Nc1ccc(Cl)cc1)Nc1cccc(-c2ccc3c(c2)OCO3)c1 | 10% | < 50% | < 10% | – |
